Results: ChEMBL document CHEMBL3046016, “Antifeedant and growth inhibitory effects of some neo-clerodane diterpenoids isolated from Clerodendron species (Verbenaceae) on Earias vitella and Spodoptera litura” (2003)

Legend:
Type in all cases: functional
Spodoptera litura [1] = test: Antifeedant activity against third-instar larval stage of Spodoptera litura in compound-treated castor leaves assessed as decrease in diet consumption at 0.5 ug/cm2 after 24 hr by no-choice leaf disk assay relative to acetone-treated control; set-up: scale not given: the % may be the effect or the level left
How it was run: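 Larvae were reared on castor leaves at 25 ± 2 °C. In a no-choice test, compound in acetone was painted on the abaxial side of castor leaf disks and air-dried. Five freshly molted third-instar larvae, starved 4 h, were placed per Petri dish with wet cotton. There were five replicates. After 24 h, consumed leaf area was read on a leaf area meter. %AF = 100 − (treated/control)×100.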

Earias vittella [2] = test: Insecticidal activity against third-instar larval stage of Earias vitella assessed as larval mortality at 0.5 ug/cm3 administered through artificial diet containing Abelmoschus esculentus seed powder (reference value: 4%)
Spodoptera litura [3] = test: Insecticidal activity against third-instar larval stage of Spodoptera litura in compound-treated castor leaves assessed as total larval duration time at 0.5 ug/cm2 (reference value: 12.4 +/- 0.48 days)
Spodoptera litura [4] = test: Insecticidal activity against adult Spodoptera litura in compound-treated castor leaves assessed as adult deformity at 0.5 ug/cm2 relative to control
Earias vittella [5] = test: Insecticidal activity against pupal stage of Earias vitella assessed as pupal duration time at 0.5 ug/cm3 administered through artificial diet containing Abelmoschus esculentus seed powder (reference value: 6.4 +/- 0.21 days)
Earias vittella [6] = test: Insecticidal activity against adult Earias vitella assessed as adult deformity at 0.5 ug/cm3 administered through artificial diet containing Abelmoschus esculentus seed powder (reference value: 4%)
Spodoptera litura [7] = test: Insecticidal activity against pupal stage of Spodoptera litura in compound-treated castor leaves assessed as pupal weight at 0.5 ug/cm2 (reference value: 302.4 +/- 5.9 mg)
Spodoptera litura [8] = test: Insecticidal activity against male adult Spodoptera litura in compound-treated castor leaves assessed as adult longevity time at 0.5 ug/cm2 (reference value: 9.4 +/- 0.48 days)
Spodoptera litura [9] = test: Insecticidal activity against pupal stage of Spodoptera litura in compound-treated castor leaves assessed as pupal duration time at 0.5 ug/cm2 (reference value: 9.2 +/- 0.74 days)
Earias vittella [10] = test: Insecticidal activity against female adult Earias vitella assessed as adult longevity time at 0.5 ug/cm3 administered through artificial diet containing Abelmoschus esculentus seed powder (reference value: 8.6 +/- 0.48 days)
Spodoptera litura [11] = test: Insecticidal activity against adult Spodoptera litura in compound-treated castor leaves assessed as adult emergence at 0.5 ug/cm2 relative to control
Spodoptera litura [12] = test: Insecticidal activity against female adult Spodoptera litura in compound-treated castor leaves assessed as adult longevity time at 0.5 ug/cm2 (reference value: 10 +/- 0.63 days)
Earias vittella [13] = test: Insecticidal activity against third-instar larval stage of Earias vitella assessed as total larval duration time at 0.5 ug/cm3 administered through artificial diet containing Abelmoschus esculentus seed powder (reference value: 8.2 +/- 0.48 days)
Earias vittella [14] = test: Insecticidal activity against male adult Earias vitella assessed as adult longevity time at 0.5 ug/cm3 administered through artificial diet containing Abelmoschus esculentus seed powder (reference value: 8.2 +/- 0.4 days)
Earias vittella [15] = test: Insecticidal activity against pupal stage of Earias vitella assessed as pupal weight at 0.5 ug/cm3 administered through artificial diet containing Abelmoschus esculentus seed powder (reference value: 88.2 +/- 4.01 mg)
Earias vittella [16] = test: Antifeedant activity against third-instar larval stage of Earias vitella assessed as decrease in diet consumption at 0.5 ug/cm3 administered through artificial diet containing Abelmoschus esculentus seed powder after 24 hr relative to acetone-treated control; set-up: scale not given: the % may be the effect or the level left
How it was run: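 Artificial diet was modified Klein medium with bhendi (Abelmoschus esculentus) seed powder in place of alfalfa. Compound in acetone was mixed into bhendi meal 12 h before diet preparation so the solvent evaporated. One 3 g diet cube was given to five freshly molted third-instar larvae in a muslin-covered container. After 24 h the cubes were weighed. %AF = 100 − (treated/control)×100.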

Spodoptera litura [17] = test: Insecticidal activity against third-instar larval stage of Spodoptera litura in compound-treated castor leaves assessed as larval mortality at 0.5 ug/cm2 relative to control
Earias vittella [18] = test: Insecticidal activity against pupal stage of Earias vitella assessed as pupal mortality at 0.5 ug/cm3 administered through artificial diet containing Abelmoschus esculentus seed powder (reference value: 8%)
Spodoptera litura [19] = test: Insecticidal activity against pupal stage of Spodoptera litura in compound-treated castor leaves assessed as pupal mortality at 0.5 ug/cm2 relative to control
Earias vittella [20] = test: Insecticidal activity against adult Earias vitella assessed as adult emergence at 0.5 ug/cm3 administered through artificial diet containing Abelmoschus esculentus seed powder (reference value: 88%)

Compound: C/C=C(\C)C(=O)O[C@H]1C[C@@H](OC(C)=O)[C@@]2(C(=O)OC)CO[C@H]3[C@@H](O)[C@@](C)([C@]45O[C@@]4(C)[C@@H]4C[C@H]5O[C@@H]5OC=C[C@@]54O)[C@H]4[C@]1(CO[C@]4(O)C(=O)OC)[C@@H]32 [AZADIRACHTIN A]
- Activity (Spodoptera litura [1]): 79.2%
- mortality (Earias vittella [2]): 68%
- Time (Spodoptera litura [3]): 13.9 days
- Activity (Spodoptera litura [4]): 28.5%
- Time (Earias vittella [5]): 8.4 days
- Activity (Earias vittella [6]): 25%
- Activity (Spodoptera litura [7]): 247.2 mg
- Time (Spodoptera litura [8]): 7.2 days
- Time (Spodoptera litura [9]): 11 days
- Time (Earias vittella [10]): 6.8 days
- Activity (Spodoptera litura [11]): 42.8%
- Time (Spodoptera litura [12]): 7 days
- Time (Earias vittella [13]): 11 days
- Time (Earias vittella [14]): 6.6 days
- Activity (Earias vittella [15]): 59.2 mg
- Activity (Earias vittella [16]): 79.2%
- mortality at 0.5 µg/cm2 (Spodoptera litura [17]): 78%
- mortality (Earias vittella [18]): 37.5%
- mortality at 0.5 µg/cm2 (Spodoptera litura [19]): 28%
- Activity (Earias vittella [20]): 37%
